Test results reported in ChEMBL document CHEMBL4184319, “Fluorescent-Labeled Selective Adenosine A2B Receptor Antagonist Enables Competition Binding Assay by Flow Cytometry” (J Med Chem, 2018).
Calls of active or inactive are those of the source. No cut-off for these calls is given here.

Columns and labels:
[1] = Selectivity ratio of Ki for recombinant human adenosine A3 receptor expressed in CHO cell membranes to Ki for recombinant mouse adenosine A2B receptor expressed in CHO cell membranes; type: cell-based
Adenosine receptor A1 [2] = target: T1, Adenosine receptor A1 (Rattus norvegicus, UniProt P25099); test: Displacement of [3H]CCPA from adenosine A1 receptor in rat brain cortical membranes after 90 mins by liquid scintillation counting method; type: cell membranes
T1 sequence (P25099 whole entry): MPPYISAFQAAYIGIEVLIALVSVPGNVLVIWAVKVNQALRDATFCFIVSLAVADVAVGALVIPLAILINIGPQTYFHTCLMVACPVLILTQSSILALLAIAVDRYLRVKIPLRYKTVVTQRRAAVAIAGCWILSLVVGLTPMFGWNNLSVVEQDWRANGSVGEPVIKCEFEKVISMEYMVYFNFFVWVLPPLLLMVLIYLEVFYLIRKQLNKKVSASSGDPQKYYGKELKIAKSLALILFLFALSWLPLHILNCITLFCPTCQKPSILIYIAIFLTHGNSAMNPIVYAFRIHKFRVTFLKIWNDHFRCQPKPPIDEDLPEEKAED
Procedure, shortened: (§1)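 [³H]CCPA (1 nM) used with rat brain cortical or human A1-CHO membranes, 90 min at rt. Membranes pre-incubated 10-15 min with ADA 0.12 IU/mL. Nonspecific binding defined with 10 µM CADO. Compounds dissolved in DMSO, 2.5 % final. Filtration on GF/B filters with ice-cold Tris-HCl washes, then scintillation counting. Curves used 6-7 concentrations spanning 3 log units. At least three experiments, in duplicate (human) or triplicate (rat).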

Adenosine receptor A2a [3] = target: Adenosine receptor A2a (Rattus norvegicus, UniProt P30543); test: Displacement of [3H]MSX-2 from adenosine A2A receptor in rat brain striatal membranes after 30 mins by liquid scintillation counting method; type: cell membranes, Striatum, Membrane
Procedure, shortened: (§2)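 [³H]MSX-2 (1 nM) used with rat striatal or human A2A-HEK membranes, 30 min at rt. Membranes pre-incubated 10-15 min with ADA 0.12 IU/mL. DMSO 2.5 % final. GF/B filtration, then scintillation counting. Curves used 6-7 concentrations over 3 log units. At least three experiments, in duplicate (human) or triplicate (rat).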

[4] = Selectivity ratio of Ki for adenosine A2A receptor in rat brain striatal membranes to Ki for recombinant human adenosine A2B receptor expressed in CHO cell membranes; type: cell-based
[5] = Selectivity ratio of Ki for recombinant human adenosine A2A receptor expressed in HEK cell membranes to Ki for recombinant mouse adenosine A2B receptor expressed in CHO cell membranes; type: cell-based
Adenosine receptor A2b = target: T2, Adenosine receptor A2b (Homo sapiens, UniProt P29275); test: Antagonist activity at recombinant human adenosine A2B receptor expressed in CHO cell membranes assessed as inhibition of NECA-induced cAMP accumulation preincubated for 1 hr followed by NECA induction measured after 5 mins in presence of [3H]cAMP and bovine cAMP-binding protein by liquid scintillation counting method; type: functional
T2 sequence (P29275 whole entry): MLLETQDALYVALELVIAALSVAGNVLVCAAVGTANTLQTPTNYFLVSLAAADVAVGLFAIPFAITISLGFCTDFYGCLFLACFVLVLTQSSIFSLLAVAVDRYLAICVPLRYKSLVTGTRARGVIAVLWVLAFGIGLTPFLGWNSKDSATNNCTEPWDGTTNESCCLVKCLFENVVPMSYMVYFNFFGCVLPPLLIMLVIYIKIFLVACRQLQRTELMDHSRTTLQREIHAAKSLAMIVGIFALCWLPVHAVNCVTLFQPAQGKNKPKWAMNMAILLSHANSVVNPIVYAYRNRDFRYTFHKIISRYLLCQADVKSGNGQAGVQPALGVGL
Procedure, shortened: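 CHO cells stably expressing human A2BAR, pre-incubated with antagonist dilutions for 1 h at 37°C, then stimulated with NECA (10 µM final) for 5 min at 37°C. Reaction stopped with hot (90 °C) lysis solution (4 mM EDTA, 0.01 % Triton X100). cAMP quantified by radioactive competition with [³H]cAMP and bovine adrenal cAMP-binding protein. Response expressed as % of NECA response without antagonist. Means ± SEM, three independent experiments in duplicate.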

[6] = target: T3, Adenosine receptor A2b (Homo sapiens) (UniProt P29275); test: Binding affinity to recombinant human adenosine A2B receptor expressed in CHO cell membranes at 100 nM after 15 mins by confocal microscopic method; type: cell-based
T3 sequence (whole entry): T2 sequence (P29275 whole entry)
Procedure, shortened: (§3)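 Live CHO cells stably expressing human A2BAR (or wild-type CHO as control) grown on chambered coverslips to about 80 % confluency. Incubated with fluorescent ligand (100 nM) for 15 min at 37°C, alone or after 30 min pre-incubation with PSB-603 (100 nM) or DPCPX (1 µM). Confocal laser scanning imaging with identical settings across conditions. Three similar experiments.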

[7] = Selectivity ratio of Ki for recombinant human adenosine A1 receptor expressed in CHO cell membranes to Ki for recombinant rat adenosine A2B receptor expressed in CHO cell membranes; type: cell-based
Adenosine receptor A1 [8] = target: T4, Adenosine receptor A1 (Homo sapiens, UniProt P30542); test: Displacement of [3H]CCPA from recombinant human adenosine A1 receptor expressed in CHO cell membranes after 90 mins by liquid scintillation counting method; procedure, shortened: as §1
T4 sequence (P30542 whole entry): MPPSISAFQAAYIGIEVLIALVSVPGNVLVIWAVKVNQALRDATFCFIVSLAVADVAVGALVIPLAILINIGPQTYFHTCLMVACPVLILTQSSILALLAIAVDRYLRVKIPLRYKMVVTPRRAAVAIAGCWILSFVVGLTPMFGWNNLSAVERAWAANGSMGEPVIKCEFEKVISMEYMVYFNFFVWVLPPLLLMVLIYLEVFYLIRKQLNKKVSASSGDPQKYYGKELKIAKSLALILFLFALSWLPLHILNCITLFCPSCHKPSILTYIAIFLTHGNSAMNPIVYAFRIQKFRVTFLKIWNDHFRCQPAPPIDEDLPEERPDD

Adenosine receptor A2a [9] = target: Adenosine receptor A2a (Homo sapiens, UniProt P29274); test: Displacement of [3H]MSX-2 from recombinant human adenosine A2A receptor expressed in HEK cell membranes after 30 mins by liquid scintillation counting method
Procedure, shortened: as §2, with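 “IU/mL. Nonspecific binding defined with 10 µM CGS15943.” for “IU/mL.”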

[10] = target: T3, Adenosine receptor A2b (Homo sapiens); test: Binding affinity to recombinant human adenosine A2B receptor expressed in CHO cell membranes at 100 nM after 15 mins in presence of DPCPX by confocal microscopic method; type: cell-based; procedure, shortened: as §3

Adenosine receptor A2a (Rattus norvegicus, UniProt P30543), sequence (P30543 whole entry): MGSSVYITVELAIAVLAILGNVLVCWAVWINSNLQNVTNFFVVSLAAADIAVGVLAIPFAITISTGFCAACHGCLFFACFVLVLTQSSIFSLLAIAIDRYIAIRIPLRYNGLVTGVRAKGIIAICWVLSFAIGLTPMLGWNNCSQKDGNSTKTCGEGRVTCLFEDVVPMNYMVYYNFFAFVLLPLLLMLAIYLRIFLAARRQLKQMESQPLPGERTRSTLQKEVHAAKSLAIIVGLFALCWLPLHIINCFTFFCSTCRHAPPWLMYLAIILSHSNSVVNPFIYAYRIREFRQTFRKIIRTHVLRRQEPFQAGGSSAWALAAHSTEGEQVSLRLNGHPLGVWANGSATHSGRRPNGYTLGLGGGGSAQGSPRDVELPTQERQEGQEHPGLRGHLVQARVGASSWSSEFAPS
Adenosine receptor A2a (Homo sapiens, UniProt P29274), sequence (P29274 whole entry): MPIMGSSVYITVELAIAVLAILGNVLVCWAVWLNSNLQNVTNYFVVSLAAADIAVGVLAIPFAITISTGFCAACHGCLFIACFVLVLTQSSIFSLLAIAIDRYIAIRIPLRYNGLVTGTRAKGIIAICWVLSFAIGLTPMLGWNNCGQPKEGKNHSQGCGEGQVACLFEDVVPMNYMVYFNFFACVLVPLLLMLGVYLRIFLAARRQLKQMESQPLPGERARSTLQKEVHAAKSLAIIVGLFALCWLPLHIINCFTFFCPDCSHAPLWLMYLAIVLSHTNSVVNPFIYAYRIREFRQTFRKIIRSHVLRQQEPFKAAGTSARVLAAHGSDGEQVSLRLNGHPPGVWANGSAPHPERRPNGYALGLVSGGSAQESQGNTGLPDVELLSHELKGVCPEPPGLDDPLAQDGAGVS

Ki (Adenosine receptor A1 [2]): 422 nM | Ki (Adenosine receptor A2a [3]): > 10000 nM | IC50 (Adenosine receptor A2b): 262 nM | Activity [6]: Active | Ki (Adenosine receptor A1 [8]): ≥ 10000 nM | Ki (Adenosine receptor A2a [9]): > 10000 nM | Activity [10]: inactive
SMILES: CCCn1c(=O)[nH]c2nc(-c3ccc(OCC(=O)NCCC4=C5C(C)=CC(C)=[N+]5[B-](F)(F)n5c(C)cc(C)c54)cc3)[nH]c2c1=O
Ratio Ki [1]: > 1000 | Ratio Ki [4]: > 150 | Ratio Ki [5]: > 1000 | Ratio Ki [7]: > 1000
